In article PMC2787731 (Biochimica et biophysica acta, 2009):
Several values for one entry are separate records, joined by “and”; a condition that tells them apart may be missing. Equal entries are not always repeated. Entries after “also recorded” stand apart in the source; their conditions may differ. Where two headings read alike, the source gives them in different places. Each block holds one compound with its values, some of them ahead of it.

What was measured:
[1] = target: T1, carboxylesterase activity of THP1 cell lysates (Homo sapiens, UniProt P23141); assay: Inhibition of carboxylesterase activity of THP1 cell lysates; type: biochemical
T1 sequence (P23141 18-567): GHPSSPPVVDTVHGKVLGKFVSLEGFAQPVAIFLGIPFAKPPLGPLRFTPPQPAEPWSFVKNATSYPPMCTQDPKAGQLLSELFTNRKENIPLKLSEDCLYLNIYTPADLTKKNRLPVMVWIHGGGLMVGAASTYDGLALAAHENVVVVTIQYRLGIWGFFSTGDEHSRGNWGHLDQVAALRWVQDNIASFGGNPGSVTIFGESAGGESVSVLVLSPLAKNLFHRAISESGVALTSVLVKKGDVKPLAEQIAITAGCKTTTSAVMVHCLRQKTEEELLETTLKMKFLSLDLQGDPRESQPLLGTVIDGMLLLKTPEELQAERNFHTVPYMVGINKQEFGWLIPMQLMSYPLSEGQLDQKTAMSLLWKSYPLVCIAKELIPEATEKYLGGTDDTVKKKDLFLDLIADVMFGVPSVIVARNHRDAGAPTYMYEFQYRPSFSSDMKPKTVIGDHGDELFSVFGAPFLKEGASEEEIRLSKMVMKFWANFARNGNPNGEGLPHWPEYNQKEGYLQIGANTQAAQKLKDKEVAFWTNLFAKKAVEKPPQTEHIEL

recombinant CES1 [2] = target: T2, recombinant CES1 (Homo sapiens, UniProt P23141); assay: Inhibition of carboxylesterase activity of recombinant human CES1; type: biochemical; conditions: for Effect on carboxylesterase activity of recombinant CES1 (in words) / Inhibition of carboxylesterase activity of CES1 / Mode of inhibition of recombinant CES1: pNPV; for Inhibition of carboxylesterase activity of CES1: concentration not given; for Mode of inhibition of recombinant CES1: curve fit of fractional inhibition, Dixon plots
T2 sequence (P23141 18-567): T1 sequence (P23141 18-567)

[3] = tested on: THP1 macrophage foam cells; type: cell-based, human; conditions: 10 μM; for Change in intracellular cholesteryl esters vs vehicle control: BSA only acceptor
[4] = tested on: intracellular carboxylesterase activity of THP1 cells; assay: Intracellular carboxylesterase activity in intact THP1 monocytes; type: cell-based, human; conditions: 10 μM, 80 min, pNPV
recombinant CES2 = target: T3, recombinant CES2 (Homo sapiens, UniProt O00748); assay: Inhibition of recombinant CES2 activity; type: biochemical
T3 sequence (O00748 27-559): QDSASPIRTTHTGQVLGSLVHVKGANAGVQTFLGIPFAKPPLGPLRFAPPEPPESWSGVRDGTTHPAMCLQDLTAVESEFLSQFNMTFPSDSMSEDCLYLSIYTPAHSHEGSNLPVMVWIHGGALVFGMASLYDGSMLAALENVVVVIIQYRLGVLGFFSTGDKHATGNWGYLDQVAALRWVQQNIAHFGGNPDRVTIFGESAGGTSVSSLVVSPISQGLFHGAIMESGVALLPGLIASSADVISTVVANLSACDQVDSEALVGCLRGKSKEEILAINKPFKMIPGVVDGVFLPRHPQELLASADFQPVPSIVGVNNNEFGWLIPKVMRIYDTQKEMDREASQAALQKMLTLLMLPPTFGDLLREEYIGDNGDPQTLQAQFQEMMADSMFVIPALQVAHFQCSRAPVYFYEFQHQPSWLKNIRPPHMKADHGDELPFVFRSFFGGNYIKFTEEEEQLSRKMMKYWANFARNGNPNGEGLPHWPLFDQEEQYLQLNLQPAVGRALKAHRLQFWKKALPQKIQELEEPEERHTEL

recombinant CES1 [5] = target: T2, recombinant CES1; assay: Activity-based probe; type: biochemical
Procedure, shortened: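 Recombinant human CES1 was expressed in baculovirus-infected Spodoptera frugiperda cells and purified. The enzyme was preincubated with test compound for 30 min and then treated with the activity-based probe fluorophosphonate-biotin. IC50 was estimated from probe labelling.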

[6] = cited from earlier work
[7] = target: T4, rat CES1 ortholog (Hydrolase A) (Rattus norvegicus, UniProt P16303); assay: Inhibition of rat CES1 ortholog; type: biochemical
T4 sequence (P16303 19-565): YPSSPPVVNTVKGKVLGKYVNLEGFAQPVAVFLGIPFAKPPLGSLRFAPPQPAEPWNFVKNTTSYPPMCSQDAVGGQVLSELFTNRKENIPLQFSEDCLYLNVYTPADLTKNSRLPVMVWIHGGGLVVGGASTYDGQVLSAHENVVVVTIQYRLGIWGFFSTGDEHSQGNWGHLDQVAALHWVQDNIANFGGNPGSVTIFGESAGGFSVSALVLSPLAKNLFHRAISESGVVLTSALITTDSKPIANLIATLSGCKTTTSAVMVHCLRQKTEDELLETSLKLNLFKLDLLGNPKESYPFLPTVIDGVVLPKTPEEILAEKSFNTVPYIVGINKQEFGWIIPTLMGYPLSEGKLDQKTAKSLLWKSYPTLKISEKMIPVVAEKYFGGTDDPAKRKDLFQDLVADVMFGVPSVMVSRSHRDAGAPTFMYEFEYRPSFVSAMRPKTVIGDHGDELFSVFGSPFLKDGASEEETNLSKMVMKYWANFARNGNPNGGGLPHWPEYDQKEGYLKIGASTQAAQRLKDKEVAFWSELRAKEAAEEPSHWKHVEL

recombinant CES1 [8] = target: T2, recombinant CES1; type: biochemical; conditions: read-out: Inhibition of CES1 hydrolytic activity toward trans-permethrin, 20 μM AA; trans-permethrin 50 μM; 2% (w/v) fatty acid-free bovine serum albumin added
[9] = Cell lysate IC50, THP1 cell lysate, pNPV 500 μM, 15 min preincubation at 37°C
[10] = CES1 IC50, recombinant CES1, pNPV 500 μM, 15 min preincubation at 37°C
[11] = read-out: CES1 IC50, recombinant CES1, pNPV 500 μM, 15 min preincubation at 37°C

IC50 [1, 9]: > 100 µM
IC50 (recombinant CES1 [2]; [10]): 25 ± 13 µM
SMILES: CCCCCCCCCCCCCCCC(=O)O [palmitic acid, Hexadecanoic acid]

IC50 [1, 9]: 11 ± 4 µM
IC50 (recombinant CES1 [2]; [10]): 7 ± 3 µM
SMILES: CCCCCCCC/C=C\CCCCCCCC(=O)O [oleic acid, 9Z-Octadecenoic acid]

IC50 (recombinant CES1 [2]; [11]): 13 ± 3 µM
SMILES: CCCCC/C=C/C=C1/C(=O)C=C[C@@H]1C/C=C\CCCC(=O)O [15-deoxy-Δ^12,14-Prostaglandin J2]

IC50 (recombinant CES1 [2]; [10]): > 100 µM
SMILES: CCCCC[C@H](O)/C=C/[C@@H]1[C@@H](C/C=C\CCCC(=O)O)[C@@H](O)C[C@H]1O [Prostaglandin F2α]

IC50 [1, 9]: > 100 µM
IC50 (recombinant CES1 [2]; [10]): > 100 µM
SMILES: CCCCCCCCCCCCCCCCCC(=O)O [stearic acid, Octadecanoic acid]

IC50 [1, 9]: 23 ± 3 µM
IC50 (recombinant CES1 [2]; [10]): 19 ± 10 µM
SMILES: CCCCC/C=C\C/C=C\C/C=C\CCCCC(=O)O [γ-linolenic acid, 6Z,9Z,12Z-Octadecatrienoic acid]

IC50 (recombinant CES1 [2]; [11]): 27 ± 1 µM
SMILES: CCCCC/C=C\CC1OC1C/C=C\C/C=C\CCCC(=O)O (stereo not drawn) [11,12-EET, 11,12-Epoxy-5Z,8Z,14Z-eicosatrienoic acid]

IC50 [1, 9]: 20 ± 3 µM
IC50 (recombinant CES1 [2]; [10]): 9 ± 6 µM
SMILES: CCCCC/C=C\C/C=C\CCCCCCCC(=O)O [linoleic acid, 9Z,12Z-Octadecadienoic acid]

IC50 [1, 9]: 28 ± 4 µM
IC50 (recombinant CES1 [2]; [10]): 9 ± 3 µM
SMILES: CCCCCCCCCCCCCC(=O)O [myristic acid, Tetradecanoic acid]

IC50 (recombinant CES1 [2]; read-out: IC50, CES1 enzyme activity, data not shown): ~7000 µM
SMILES: C[C@H](CCC(=O)O)[C@H]1CC[C@H]2[C@@H]3[C@H](O)C[C@@H]4C[C@H](O)CC[C@]4(C)[C@H]3C[C@H](O)[C@]12C [cholate]

IC50 (recombinant CES1 [2]; [10]): > 100 µM
SMILES: CCCCC[C@H](O)/C=C/[C@H]1[C@H](O)CC(=O)[C@@H]1C/C=C\CCCC(=O)O [Prostaglandin E2]

IC50 [1, 9]: 23 ± 6 µM
IC50 (recombinant CES1 [2]; [10]): 12 ± 2 µM
SMILES: CCCC/C=C\CCCCCCCC(=O)O [myristoleic acid, 9Z-Tetradecenoic acid]

IC50 (recombinant CES1 [2]; [11]): 38 ± 1 µM
SMILES: CCCCCC1OC1C/C=C\C/C=C\C/C=C\CCCC(=O)O (stereo not drawn) [14,15-EET]

The remaining lines, values behind:

SMILES: CC(C)CC[C@@H](O)[C@@H](C)[C@H]1CC[C@H]2[C@@H]3CC=C4C[C@@H](O)CC[C@]4(C)[C@H]3CC[C@]12C [22(R)-HC, 22(R)-hydroxycholesterol]
Inhibition of carboxylesterase activity of THP1 cell lysate ([1]; 50 μM oxysterol, pNPV): ~ 30%
Inhibitory effect on carboxylesterase activity of THP1 cell lysates (in words) ([1]; pNPV): little inhibitory activity
Effect on carboxylesterase activity of recombinant CES1 (in words) (recombinant CES1 [2]): minimal activity
Change in free cholesterol levels vs vehicle control ([3]; 12 h): No change
Change in intracellular cholesteryl esters vs vehicle control ([3]; 12 h): significant reduction

SMILES: C[C@H](CCCC(C)(C)O)[C@H]1CC[C@H]2[C@@H]3CC=C4C[C@@H](O)CC[C@]4(C)[C@H]3CC[C@]12C [25-HC, 25-hydroxycholesterol]
Inhibitory effect on carboxylesterase activity of THP1 cell lysates (in words) ([1]; pNPV): minimal inhibitory effect
Inhibitory effect on carboxylesterase activity of THP1 cell lysates (in words) ([1]; pNPV, listed as 25-hydroxycholesterol): little inhibitory activity
Inhibition of carboxylesterase activity of CES1 (recombinant CES1 [2]): < 15%

SMILES: CC(C)[C@@H](O)CC[C@@H](C)[C@H]1CC[C@H]2[C@@H]3CC=C4C[C@@H](O)CC[C@]4(C)[C@H]3CC[C@]12C [24(S)-HC, 24(S)-hydroxycholesterol]
Inhibitory effect on carboxylesterase activity of THP1 cell lysates (in words) ([1]; pNPV): minimal inhibitory effect
Inhibitory effect on carboxylesterase activity of THP1 cell lysates (in words) ([1]; pNPV, listed as 24(S)-hydroxycholesterol): little inhibitory activity

SMILES: CCOP(=O)(OCC)Oc1ccc([N+](=O)[O-])cc1 [paraoxon]
Inhibition of intracellular carboxylesterase activity [4]: 87%

SMILES: CC(C)CCC[C@@H](C)[C@H]1CC[C@H]2[C@@H]3CC=C4C[C@@H](O)CC[C@]4(C)[C@H]3CC[C@]12C [cholesterol]
Inhibitory effect on carboxylesterase activity of THP1 cell lysates (in words) ([1]; pNPV): little inhibitory activity; also recorded: no inhibitory effect
Effect on carboxylesterase activity of recombinant CES1 (in words) (recombinant CES1 [2]): almost no effect

SMILES: C[C@@H](CO)CCC[C@@H](C)[C@H]1CC[C@H]2[C@@H]3CC=C4C[C@@H](O)CC[C@]4(C)[C@H]3CC[C@]12C [27-HC, 27-hydroxycholesterol]
Inhibition of carboxylesterase activity of THP1 cell lysate ([1]; 50 μM oxysterol, pNPV): ~ 78%
IC50 ([1]; IC50, carboxylesterase activity of THP1 whole-cell lysates, THP1 whole-cell lysates, pNPV): 0.033 µM
IC50 (recombinant CES1 [2]): 0.05 ± 0.02 µM
Ki (recombinant CES1 [2]; Kiapp, recombinant CES1, ester substrate 4-MUBA, data not shown): 0.0104 ± 0.0013 µM
Ki (recombinant CES1 [2]; Kiapp, recombinant CES1, substrate pNPV, 15 min preincubation with enzyme): 0.01 µM and 0.0101 µM
Mode of inhibition of recombinant CES1 (recombinant CES1 [2]): partial non-competitive inhibitor
inhibition at 0.5 µM (recombinant CES1 [2]; read-out: Maximum inhibition of CES1 activity): ~67%
IC50 (recombinant CES2): > 5 µM
IC50 (recombinant CES1 [5]): 0.04 ± 0.02 µM
Change in intracellular cholesteryl esters vs vehicle control ([3]; 12 and 24 h): no significant changes
Change in free cholesterol levels vs vehicle control ([3]; 12 h): significantly reduced
Predicted solubility limit in aqueous solution [6]: 0.52 µM

SMILES: CCCCC/C=C\C/C=C\C/C=C\C/C=C\CCCC(=O)O [AA, 5Z,8Z,11Z,14Z-Eicosatetraenoic acid]
Inhibition of carboxylesterase activity of THP1 cell lysate ([1]; 100 μM fatty acid, pNPV): ~ 90%
IC50 [1, 9]: 4 ± 1 µM
Ki (recombinant CES1 [2]): 1.7 µM
IC50 (recombinant CES1 [2]; [10]): 2 ± 1 µM
Mode of inhibition of recombinant CES1 (recombinant CES1 [2]): noncompetitive inhibition model
IC50 (recombinant CES2): > 100 µM
IC50 [7]: 50 µM
IC50 toward rat CES1 relative to the human enzyme ([7]; rat vs human CES1): 25 fold
inhibition at 20 µM (recombinant CES1 [8]): 14%

SMILES: C[C@H](CC[C@@H]1OC1(C)C)[C@H]1CC[C@H]2[C@@H]3CC=C4C[C@@H](O)CC[C@]4(C)[C@H]3CC[C@]12C [epoxycholesterol, 24(S),25-epoxycholesterol]
Inhibition of carboxylesterase activity of THP1 cell lysate ([1]; 50 μM oxysterol, pNPV): ~ 70%
IC50 [1, 9]: 8.1 µM
Change in free cholesterol levels vs vehicle control ([3]; 12 and 24 h): reduced
Change in intracellular cholesteryl esters vs vehicle control ([3]; 12 and 24 h): no significant changes

SMILES: CC(C)CCC[C@@H](C)[C@H]1CC[C@H]2[C@@H]3C(=O)C=C4C[C@@H](O)CC[C@]4(C)[C@H]3CC[C@]12C [7-ketocholesterol]
Inhibitory effect on carboxylesterase activity of THP1 cell lysates (in words) ([1]; pNPV): little inhibitory activity; also recorded: minimal inhibitory effect
Inhibition of carboxylesterase activity of CES1 (recombinant CES1 [2]): < 15%
